Source: ChEMBL document CHEMBL1139946, “1-Aryl-4,6-dihydropyrazolo[4,3-d][1]benzazepin-5(1H)-ones: a new class of antiproliferative agents with selectivity for human leukemia and breast cancer cell lines” (Eur J Med Chem, 2007)

Key:
[1] = test system: NCI-H460; test: Antiproliferative activity against human NCI-H460 cells at 100 uM after 48 hrs relative to control; assay type: functional; settings: NCI-H460, 48 h
Outline: (§1)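 NCI three-cell-line prescreen (MCF7 breast, NCI-H460 non-small cell lung, SF-268 CNS). Cells inoculated and preincubated in microtiter plates, then exposed to test agent at 10^-4 M for 48 h. Alamar blue end-point read-out. Growth of treated cells expressed as percent of untreated control cells.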

[2] = target: 3-phosphoinositide-dependent protein kinase 1 (Homo sapiens) (UniProt O15530); test: Inhibition of PDK1 at 10 uM
[3] = test system: SF-268; test: Antiproliferative activity against human SF268 cells at 100 uM after 48 hrs relative to control; assay type: functional; settings: SF-268, 48 h; outline: as §1
[4] = target: Proto-oncogene tyrosine-protein kinase Src (Homo sapiens) (UniProt P12931); test: Inhibition of SRC at 10 uM
[5] = target: Insulin-like growth factor 1 receptor (Homo sapiens) (UniProt P08069); test: Inhibition of IGF1R at 10 uM
[6] = species: Homo sapiens; test: Inhibition of CDK4/cyclinD1 at 10 uM
[7] = target: Focal adhesion kinase 1 (Homo sapiens) (UniProt Q05397); test: Inhibition of FAK at 10 uM
[8] = target: T1, Serine/threonine-protein kinase PLK4 (Homo sapiens) (UniProt O00444); test: Inhibition of SAK at 10 uM
T1 sequence (whole entry): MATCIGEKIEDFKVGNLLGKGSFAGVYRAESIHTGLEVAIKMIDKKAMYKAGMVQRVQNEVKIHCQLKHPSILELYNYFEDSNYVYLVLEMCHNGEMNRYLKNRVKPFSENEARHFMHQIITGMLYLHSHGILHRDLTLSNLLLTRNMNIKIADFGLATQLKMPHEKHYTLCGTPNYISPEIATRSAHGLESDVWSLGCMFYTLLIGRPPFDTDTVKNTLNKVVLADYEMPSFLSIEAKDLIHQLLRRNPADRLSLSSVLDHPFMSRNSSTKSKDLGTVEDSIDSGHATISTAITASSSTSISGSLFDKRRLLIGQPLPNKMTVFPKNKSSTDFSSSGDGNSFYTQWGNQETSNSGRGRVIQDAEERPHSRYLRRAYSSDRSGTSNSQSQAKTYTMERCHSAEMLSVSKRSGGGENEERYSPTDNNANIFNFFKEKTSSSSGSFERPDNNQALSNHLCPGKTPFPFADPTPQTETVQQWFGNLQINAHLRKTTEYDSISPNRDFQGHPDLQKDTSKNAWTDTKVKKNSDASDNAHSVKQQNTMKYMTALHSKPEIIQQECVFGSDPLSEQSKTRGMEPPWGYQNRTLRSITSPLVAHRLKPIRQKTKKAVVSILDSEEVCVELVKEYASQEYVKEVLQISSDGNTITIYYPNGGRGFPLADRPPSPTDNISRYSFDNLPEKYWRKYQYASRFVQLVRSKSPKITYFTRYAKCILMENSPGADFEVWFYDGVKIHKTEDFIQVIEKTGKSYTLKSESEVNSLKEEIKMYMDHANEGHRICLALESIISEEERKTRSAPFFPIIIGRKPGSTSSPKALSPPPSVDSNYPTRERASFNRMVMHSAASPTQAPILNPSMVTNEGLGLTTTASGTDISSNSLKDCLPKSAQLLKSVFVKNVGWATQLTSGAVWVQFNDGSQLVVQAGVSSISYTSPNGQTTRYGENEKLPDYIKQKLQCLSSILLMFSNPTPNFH

[9] = test system: MCF7; test: Antiproliferative activity against human MCF7 cells at 100 uM after 48 hrs relative to control; assay type: functional; settings: MCF7, 48 h; outline: as §1
[10] = target: Hepatocyte growth factor receptor (Homo sapiens) (UniProt P08581); test: Inhibition of MET at 10 uM
[11] = species: Homo sapiens; test: Inhibition of CK2-alpha1 at 10 uM
[12] = target: T2, Aurora kinase A (Homo sapiens) (UniProt O14965); test: Inhibition of aurora A at 10 uM
T2 sequence (whole entry): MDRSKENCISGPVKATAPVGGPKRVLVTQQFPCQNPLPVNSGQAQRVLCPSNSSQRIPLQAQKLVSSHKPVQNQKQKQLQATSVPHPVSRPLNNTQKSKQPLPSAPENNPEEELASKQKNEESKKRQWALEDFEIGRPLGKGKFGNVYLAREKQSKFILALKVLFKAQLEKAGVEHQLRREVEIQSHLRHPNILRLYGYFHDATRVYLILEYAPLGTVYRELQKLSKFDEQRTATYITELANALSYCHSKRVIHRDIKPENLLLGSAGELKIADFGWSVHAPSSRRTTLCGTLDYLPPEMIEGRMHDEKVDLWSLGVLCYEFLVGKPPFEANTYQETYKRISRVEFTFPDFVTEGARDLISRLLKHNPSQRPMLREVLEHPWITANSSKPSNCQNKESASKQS

[13] = target: Vascular endothelial growth factor receptor 3 (Homo sapiens, UniProt P35916); test: Inhibition of VEGFR3 at 10 uM
[14] = target: Aurora kinase B (Homo sapiens) (UniProt Q96GD4); test: Inhibition of aurora B at 10 uM
[15] = target: T3, NUAK family SNF1-like kinase 1 (Homo sapiens) (UniProt O60285); test: Inhibition of ARK5 at 10 uM
T3 sequence (whole entry): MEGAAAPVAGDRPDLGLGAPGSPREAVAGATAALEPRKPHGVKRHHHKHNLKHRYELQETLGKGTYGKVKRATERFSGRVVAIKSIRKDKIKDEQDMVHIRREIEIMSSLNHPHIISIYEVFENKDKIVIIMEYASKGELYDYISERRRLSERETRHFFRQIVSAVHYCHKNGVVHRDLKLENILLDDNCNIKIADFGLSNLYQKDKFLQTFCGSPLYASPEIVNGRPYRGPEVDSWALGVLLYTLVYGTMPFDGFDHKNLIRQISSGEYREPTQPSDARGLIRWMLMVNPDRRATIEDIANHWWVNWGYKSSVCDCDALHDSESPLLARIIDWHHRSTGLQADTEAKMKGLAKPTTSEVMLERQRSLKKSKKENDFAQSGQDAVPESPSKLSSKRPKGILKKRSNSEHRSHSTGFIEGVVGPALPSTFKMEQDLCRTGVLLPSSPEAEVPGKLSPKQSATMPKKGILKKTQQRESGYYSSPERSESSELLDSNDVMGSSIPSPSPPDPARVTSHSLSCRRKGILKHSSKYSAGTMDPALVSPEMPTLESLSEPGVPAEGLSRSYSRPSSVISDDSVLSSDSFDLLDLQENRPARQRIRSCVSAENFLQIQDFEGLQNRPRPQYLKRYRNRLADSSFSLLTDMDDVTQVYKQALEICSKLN

Sequence of Hepatocyte growth factor receptor (Homo sapiens) (P08581 whole entry): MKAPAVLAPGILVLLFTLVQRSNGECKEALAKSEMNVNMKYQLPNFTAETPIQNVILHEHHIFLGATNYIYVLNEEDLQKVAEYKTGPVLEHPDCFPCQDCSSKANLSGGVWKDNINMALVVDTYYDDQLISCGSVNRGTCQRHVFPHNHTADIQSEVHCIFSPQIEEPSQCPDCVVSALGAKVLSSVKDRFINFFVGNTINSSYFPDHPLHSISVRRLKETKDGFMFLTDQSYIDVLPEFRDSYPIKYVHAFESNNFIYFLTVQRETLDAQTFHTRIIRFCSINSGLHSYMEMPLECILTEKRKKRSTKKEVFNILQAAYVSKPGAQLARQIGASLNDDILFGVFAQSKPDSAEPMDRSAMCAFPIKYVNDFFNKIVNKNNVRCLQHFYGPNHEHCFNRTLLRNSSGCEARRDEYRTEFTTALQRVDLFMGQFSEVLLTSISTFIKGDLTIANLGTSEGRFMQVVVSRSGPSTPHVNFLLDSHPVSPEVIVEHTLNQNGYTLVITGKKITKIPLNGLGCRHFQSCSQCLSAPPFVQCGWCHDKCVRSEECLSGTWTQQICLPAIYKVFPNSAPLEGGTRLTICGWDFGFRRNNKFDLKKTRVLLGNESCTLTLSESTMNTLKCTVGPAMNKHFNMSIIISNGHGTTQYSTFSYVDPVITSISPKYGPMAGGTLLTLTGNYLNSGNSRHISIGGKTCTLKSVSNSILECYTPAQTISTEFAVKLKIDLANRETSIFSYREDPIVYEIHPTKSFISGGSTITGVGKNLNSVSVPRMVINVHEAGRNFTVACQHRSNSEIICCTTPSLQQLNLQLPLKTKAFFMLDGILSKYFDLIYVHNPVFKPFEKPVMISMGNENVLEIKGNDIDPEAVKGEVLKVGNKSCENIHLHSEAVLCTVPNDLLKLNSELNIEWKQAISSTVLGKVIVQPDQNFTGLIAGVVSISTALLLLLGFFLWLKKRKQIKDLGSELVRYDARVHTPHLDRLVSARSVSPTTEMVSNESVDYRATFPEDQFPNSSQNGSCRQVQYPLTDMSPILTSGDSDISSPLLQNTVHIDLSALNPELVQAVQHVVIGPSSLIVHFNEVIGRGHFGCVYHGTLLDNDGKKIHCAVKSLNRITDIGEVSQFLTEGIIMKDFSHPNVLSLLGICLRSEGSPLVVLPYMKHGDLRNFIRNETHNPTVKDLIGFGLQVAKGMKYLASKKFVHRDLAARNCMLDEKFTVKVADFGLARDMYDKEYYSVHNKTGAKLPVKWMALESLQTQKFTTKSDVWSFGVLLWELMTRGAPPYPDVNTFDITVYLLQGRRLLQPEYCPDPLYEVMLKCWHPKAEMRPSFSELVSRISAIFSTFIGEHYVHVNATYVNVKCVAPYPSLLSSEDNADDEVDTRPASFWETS
Sequence of Proto-oncogene tyrosine-protein kinase Src (Homo sapiens) (P12931 2-536 limits assumed): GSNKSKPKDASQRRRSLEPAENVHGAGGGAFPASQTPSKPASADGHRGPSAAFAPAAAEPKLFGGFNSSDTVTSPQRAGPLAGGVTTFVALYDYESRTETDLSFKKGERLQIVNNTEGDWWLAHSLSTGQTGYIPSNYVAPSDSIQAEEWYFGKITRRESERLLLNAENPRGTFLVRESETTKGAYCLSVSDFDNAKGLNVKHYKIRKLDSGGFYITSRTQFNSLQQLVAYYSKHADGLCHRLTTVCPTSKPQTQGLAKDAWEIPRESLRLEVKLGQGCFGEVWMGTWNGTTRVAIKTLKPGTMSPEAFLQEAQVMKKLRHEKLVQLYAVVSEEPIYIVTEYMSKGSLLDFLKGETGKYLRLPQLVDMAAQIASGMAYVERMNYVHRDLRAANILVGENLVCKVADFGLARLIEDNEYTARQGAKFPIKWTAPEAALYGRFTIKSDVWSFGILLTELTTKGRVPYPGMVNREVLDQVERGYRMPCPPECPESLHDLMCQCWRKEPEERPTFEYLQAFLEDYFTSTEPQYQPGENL
Sequence of 3-phosphoinositide-dependent protein kinase 1 (Homo sapiens) (O15530 whole entry, looked up): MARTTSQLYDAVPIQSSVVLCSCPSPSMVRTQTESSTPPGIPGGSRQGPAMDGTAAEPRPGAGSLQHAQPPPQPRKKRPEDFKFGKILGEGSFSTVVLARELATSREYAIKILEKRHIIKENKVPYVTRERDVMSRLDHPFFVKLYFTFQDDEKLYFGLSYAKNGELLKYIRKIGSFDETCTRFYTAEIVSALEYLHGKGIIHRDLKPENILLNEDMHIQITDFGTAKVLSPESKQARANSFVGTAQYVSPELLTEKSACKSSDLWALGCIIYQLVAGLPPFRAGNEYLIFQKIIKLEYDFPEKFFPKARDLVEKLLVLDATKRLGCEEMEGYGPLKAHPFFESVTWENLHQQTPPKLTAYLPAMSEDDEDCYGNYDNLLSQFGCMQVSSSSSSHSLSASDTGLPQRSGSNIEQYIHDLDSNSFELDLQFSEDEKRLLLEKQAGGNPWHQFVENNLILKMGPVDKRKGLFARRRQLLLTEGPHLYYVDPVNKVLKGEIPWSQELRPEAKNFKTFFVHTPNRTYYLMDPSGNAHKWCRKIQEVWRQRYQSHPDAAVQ
Sequence of Focal adhesion kinase 1 (Homo sapiens) (Q05397 2-1052 limits assumed): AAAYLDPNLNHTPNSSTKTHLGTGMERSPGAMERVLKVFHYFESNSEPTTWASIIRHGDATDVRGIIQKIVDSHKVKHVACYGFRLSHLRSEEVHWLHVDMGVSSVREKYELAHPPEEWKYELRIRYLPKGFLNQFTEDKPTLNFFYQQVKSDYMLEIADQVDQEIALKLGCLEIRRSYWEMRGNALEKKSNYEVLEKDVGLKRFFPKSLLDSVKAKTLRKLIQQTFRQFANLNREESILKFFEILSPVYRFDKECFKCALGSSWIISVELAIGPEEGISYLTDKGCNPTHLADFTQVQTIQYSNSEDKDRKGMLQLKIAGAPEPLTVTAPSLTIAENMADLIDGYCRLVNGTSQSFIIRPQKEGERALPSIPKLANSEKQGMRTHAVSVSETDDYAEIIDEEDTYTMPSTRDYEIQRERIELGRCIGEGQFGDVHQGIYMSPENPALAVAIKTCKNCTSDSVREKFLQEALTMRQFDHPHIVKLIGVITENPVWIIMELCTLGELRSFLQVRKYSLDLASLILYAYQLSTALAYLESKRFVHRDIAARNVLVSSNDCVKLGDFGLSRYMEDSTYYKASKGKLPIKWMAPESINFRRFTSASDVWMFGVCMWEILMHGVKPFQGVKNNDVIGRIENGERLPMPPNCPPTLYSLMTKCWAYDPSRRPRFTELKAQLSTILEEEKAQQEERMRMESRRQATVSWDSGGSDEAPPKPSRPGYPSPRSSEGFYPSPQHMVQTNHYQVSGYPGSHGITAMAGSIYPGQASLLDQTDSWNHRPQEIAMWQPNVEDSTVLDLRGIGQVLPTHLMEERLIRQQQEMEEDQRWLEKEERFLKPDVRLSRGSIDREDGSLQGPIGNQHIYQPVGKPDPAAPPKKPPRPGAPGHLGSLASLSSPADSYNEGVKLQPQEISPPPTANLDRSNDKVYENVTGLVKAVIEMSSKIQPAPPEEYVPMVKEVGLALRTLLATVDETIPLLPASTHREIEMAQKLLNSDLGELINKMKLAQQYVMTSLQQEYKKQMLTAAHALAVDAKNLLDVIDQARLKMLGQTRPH
Sequence of Insulin-like growth factor 1 receptor (Homo sapiens) (P08069 31-736 limits assumed): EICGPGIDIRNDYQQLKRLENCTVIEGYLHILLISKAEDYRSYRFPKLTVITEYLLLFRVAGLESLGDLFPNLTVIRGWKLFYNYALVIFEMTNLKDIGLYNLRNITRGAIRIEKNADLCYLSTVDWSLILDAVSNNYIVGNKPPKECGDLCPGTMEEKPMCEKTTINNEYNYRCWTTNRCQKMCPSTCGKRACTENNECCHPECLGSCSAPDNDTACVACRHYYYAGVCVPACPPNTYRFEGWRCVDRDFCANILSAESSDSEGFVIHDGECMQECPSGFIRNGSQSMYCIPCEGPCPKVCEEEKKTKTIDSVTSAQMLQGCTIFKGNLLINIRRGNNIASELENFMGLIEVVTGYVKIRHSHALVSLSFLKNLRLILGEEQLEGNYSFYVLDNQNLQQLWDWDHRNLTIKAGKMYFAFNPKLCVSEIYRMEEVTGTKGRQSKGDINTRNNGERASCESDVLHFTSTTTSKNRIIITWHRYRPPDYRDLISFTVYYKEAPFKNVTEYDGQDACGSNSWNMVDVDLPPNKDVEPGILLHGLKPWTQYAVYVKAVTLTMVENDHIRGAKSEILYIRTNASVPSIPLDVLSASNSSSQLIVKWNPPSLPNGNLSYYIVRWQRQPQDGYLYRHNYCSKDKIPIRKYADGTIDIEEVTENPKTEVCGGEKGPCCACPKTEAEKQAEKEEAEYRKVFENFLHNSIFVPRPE
Sequence of Insulin-like growth factor 1 receptor (Homo sapiens) (P08069 741-1367 limits assumed): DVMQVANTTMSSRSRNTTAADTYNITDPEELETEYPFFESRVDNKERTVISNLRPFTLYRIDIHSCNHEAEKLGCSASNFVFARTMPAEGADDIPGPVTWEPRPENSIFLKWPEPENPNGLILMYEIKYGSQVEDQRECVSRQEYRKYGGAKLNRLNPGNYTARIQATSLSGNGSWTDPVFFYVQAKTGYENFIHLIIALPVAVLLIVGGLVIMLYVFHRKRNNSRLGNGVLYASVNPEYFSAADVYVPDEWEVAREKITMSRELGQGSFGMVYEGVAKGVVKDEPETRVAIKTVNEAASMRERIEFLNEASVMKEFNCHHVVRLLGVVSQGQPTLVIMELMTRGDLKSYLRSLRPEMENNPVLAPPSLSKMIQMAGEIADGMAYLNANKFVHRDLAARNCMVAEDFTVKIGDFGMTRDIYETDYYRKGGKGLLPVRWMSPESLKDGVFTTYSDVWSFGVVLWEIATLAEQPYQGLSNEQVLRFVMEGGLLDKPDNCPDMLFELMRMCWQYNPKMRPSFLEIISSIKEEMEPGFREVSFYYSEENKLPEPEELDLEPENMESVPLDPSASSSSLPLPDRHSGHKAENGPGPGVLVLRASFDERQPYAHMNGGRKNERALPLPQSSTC

## O=C1Cc2cnn(-c3ccccc3F)c2-c2ccccc2N1
[1]
  growth, % of control at 100 µM: 49%
[2]
  inhibition: < 40%
[3]
  growth, % of control at 100 µM: 98%
[4]
  inhibition: < 40%
[5]
  inhibition: < 40%
[6]
  inhibition: < 40%
[7]
  inhibition: < 40%
[8]
  inhibition: < 40%
[9]
  growth, % of control at 100 µM: 66%
[10]
  inhibition: < 40%
[11]
  inhibition: < 40%
[12]
  inhibition: < 40%
[13]
  inhibition: < 40%
[14]
  inhibition: < 40%
[15]
  inhibition: < 40%

## COc1ccc(-n2ncc3c2-c2ccccc2NC(=O)C3)cc1
[1]
  growth, % of control at 100 µM: 26%
[2]
  inhibition: < 40%
[3]
  growth, % of control at 100 µM: 88%
[4]
  inhibition: < 40%
[5]
  inhibition: < 40%
[6]
  inhibition: < 40%
[7]
  inhibition: < 40%
[8]
  inhibition: < 40%
[9]
  growth, % of control at 100 µM: 60%
[10]
  inhibition: < 40%
[11]
  inhibition: < 40%
[12]
  inhibition: < 40%
[13]
  inhibition: < 40%
[14]
  inhibition: < 40%
[15]
  inhibition: < 40%

## O=C1Cc2cnn(-c3ccc(Cl)cc3)c2-c2ccccc2N1
[1]
  growth, % of control at 100 µM: 41%
[2]
  inhibition: < 40%
[3]
  growth, % of control at 100 µM: 80%
[4]
  inhibition: < 40%
[5]
  inhibition: < 40%
[6]
  inhibition: < 40%
[7]
  inhibition: < 40%
[8]
  inhibition: < 40%
[9]
  growth, % of control at 100 µM: 54%
[10]
  inhibition: < 40%
[11]
  inhibition: < 40%
[12]
  inhibition: < 40%
[13]
  inhibition: < 40%
[14]
  inhibition: < 40%
[15]
  inhibition: < 40%
